Assay results from ChEMBL document CHEMBL1147926, “Synthetic chalcones, flavanones, and flavones as antitumoral agents: biological evaluation and structure-activity relationships” (Bioorg Med Chem, 2007).

Assays:
HT-29 [1] = assay: Cytotoxicity against human HT29 cells ATCC HTB38 in aerobic condition assessed as survival at 100 uM by sulforhodamine assay; format: functional; settings: read-out: Activity
How it was run: (§1)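 Cells kept in RPMI with L-glutamine, penicillin/streptomycin, non-essential amino acids (1% each) and 10% FBS, 37 °C, 5% CO2, 48 h; compound added from 1 mM stock in 10% DMSO to final 100 µM, 24 h exposure. TCA fixation 1 h at 4 °C, sulforhodamine B staining, Tris pH 10.0, A540. Survival = (T/C)×100 versus solvent control; duplicates, two repetitions averaged.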

TK-10 [2] = assay: Cytotoxicity against human TK10 cells in aerobic condition assessed as survival at 100 uM by sulforhodamine assay; format: functional; settings: read-out: Activity; how it was run: as §1
MCF7 [3] = assay: Cytotoxicity against human MCF7 cells […] in aerobic condition assessed as survival at 100 uM by sulforhodamine assay; format: functional; settings: read-out: Activity; how it was run: as §1
HT-29 [4] = assay: Growth inhibition of HT29 cells by sulforhodamine assay; format: functional, cell-based; settings: Homo sapiens
How it was run: (§2)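 Cells grown in supplemented RPMI with 10% FBS at 37 °C, 5% CO2, 48 h, then exposed to increasing compound concentrations (1 mM stocks in 10% DMSO) for 24 h. Sulforhodamine B read-out after TCA fixation at A540. IC50 is the concentration halving absorbance relative to solvent control. Duplicates, at least two repetitions, means reported.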

TK-10 [5] = assay: Growth inhibition of TK10 cells by sulforhodamine assay; format: functional, cell-based; settings: Homo sapiens; how it was run: as §2
[6] = Growth inhibition of HK2 cells by sulforhodamine assay; format: cell-based; settings: Homo sapiens, HK-2
MCF7 [7] = assay: Growth inhibition of MCF7 cells by sulforhodamine assay; format: functional, cell-based; settings: Homo sapiens; how it was run: as §2

| Compound | viability at 100 µM (HT-29 [1]) | viability at 100 µM (TK-10 [2]) | viability at 100 µM (MCF7 [3]) | IC50 (HT-29 [4]) | IC50 (TK-10 [5]) | IC50 [6] | IC50 (MCF7 [7]) |
| --- | --- | --- | --- | --- | --- | --- | --- |
| O=C(/C=C/c1ccc(O)cc1)c1ccccc1O | 9% | 5% | 3% | – | – | – | – |
| O=c1cc(-c2ccc(Cl)cc2)oc2ccccc12 | 100% | 74% | 100% | – | – | – | – |
| CC(=O)Nc1ccc(/C=C/C(=O)c2ccccc2)cc1 | 3% | 5% | 24% | – | – | – | – |
| O=C(/C=C/c1ccc(Cl)cc1)c1ccccc1O | 25% | 3% | 41% | 45 µM | – | – | – |
| COc1ccc(/C=C/C(=O)c2ccccc2O)cc1 | 97% | 4% | 10% | – | 67 µM | 23.7 µM | – |
| CCCCCCOc1ccc(/C=C/C(=O)c2ccccc2O)cc1 | 97% | 62% | 76% | – | – | – | – |
| COc1ccc(C2CC(=O)c3ccccc3O2)cc1 (stereo not given) | 100% | 36% | 2% | – | – | – | – |
| O=c1cc(-c2ccccc2Br)oc2ccccc12 | 61% | 69% | 36% | – | – | – | – |
| O=C(/C=C/c1ccc(OCc2ccccc2)cc1)c1ccccc1O | 59% | 64% | 56% | – | – | – | – |
| O=C1CC(c2ccc(OCc3ccccc3)cc2)Oc2ccccc21 (stereo not given) | 69% | 78% | 76% | – | – | – | – |
| COc1ccc(C2CC(=O)c3ccccc3O2)cc1OC (stereo not given) | 68% | 69% | 81% | – | – | – | – |
| CSc1ccc(/C=C/C(=O)c2ccccc2O)cc1 | 76% | 91% | 75% | – | – | – | – |
| CSc1ccc(C(O)CC(=O)c2ccccc2O)cc1 (stereo not given) | 100% | 100% | 90% | – | – | – | – |
| CN(C)c1ccc(/C=C/C(=O)c2ccccc2O)cc1 | 65% | 76% | 87% | – | – | – | – |
| CC(=O)Nc1ccc(/C=C/C(=O)c2ccccc2O)cc1 | 87% | 89% | 79% | – | – | – | – |
| O=C(/C=C/c1ccc(Br)cc1)c1ccccc1 | 28% | 90% | 44% | – | – | – | – |
| O=C(/C=C/c1ccccc1Br)c1ccccc1 | 26% | 2% | 32% | – | – | – | – |
| CSc1ccc(/C=C/C(=O)c2ccccc2)cc1 | 46% | 0% | 47% | – | – | – | – |
| Nc1ccc(/C=C/C(=O)c2ccccc2O)cc1 | 98% | 91% | 43% | – | – | – | – |
| COc1ccc(OC)c(/C=C/C(=O)c2ccccc2O)c1 | 92% | 56% | 45% | – | – | – | – |
| O=C(CCc1ccc(OCc2ccccc2)cc1)c1ccccc1O | 100% | 95% | 89% | – | – | – | – |
| COc1cc(O)c(C(=O)/C=C/c2ccc(OC)c(OC)c2)c(OC)c1 | – | 100% | 89% | – | – | – | – |
| O=C(/C=C/c1ccccc1)c1ccc(OCc2ccccc2)cc1O | 99% | 72% | 74% | – | – | – | – |
| O=C(/C=C/c1ccc(OCc2ccccc2)cc1)c1ccc(OCc2ccccc2)cc1O | 100% | 92% | 100% | – | – | – | – |
| CCCCOc1ccc(/C=C/C(=O)c2ccc(OCCCC)cc2O)cc1 | 99% | 79% | 81% | – | – | – | – |
| COc1cc(/C=C/C(=O)c2ccccc2O)ccc1OCc1ccccc1 | 100% | 90% | 97% | – | – | – | – |
| O=C(/C=C/c1ccc2c(c1)OCO2)c1ccccc1O | 69% | 50% | 79% | – | – | 11.6 µM | – |

| Compound | viability at 100 µM (HT-29 [1]) | viability at 100 µM (TK-10 [2]) | viability at 100 µM (MCF7 [3]) | IC50 (HT-29 [4]) | IC50 (TK-10 [5]) | IC50 [6] | IC50 (MCF7 [7]) |
| --- | --- | --- | --- | --- | --- | --- | --- |
| COc1ccc(/C=C/C(=O)c2ccccc2O)cc1I | 92% | 41% | 96% | – | – | – | – |
| O=C(/C=C/c1ccc(OCc2ccccc2)c(I)c1)c1ccccc1O | 100% | 78% | 81% | – | – | – | – |
| O=C(/C=C/C=C/c1ccccc1)c1ccccc1O | – | 100% | 84% | – | – | – | – |
| O=c1cc(-c2ccc(Br)cc2)oc2ccccc12 | 100% | 94% | 73% | – | – | 48 µM | – |
| O=C(/C=C/c1ccc([N+](=O)[O-])cc1)c1ccccc1O | 94% | 34% | 43% | – | – | – | – |
| COc1ccc(/C=C/C(=O)c2ccccc2O)cc1OC | 70% | 2% | 1% | – | 90 µM | – | 95 µM |
| O=C1CC(c2ccc3c(c2)OCO3)Oc2ccccc21 (stereo not given) | 100% | 100% | 100% | – | – | – | – |
| O=C(/C=C/c1ccccc1Br)c1ccc(OCc2ccccc2)cc1O | 80% | 65% | 74% | – | – | – | – |
| O=C1CC(c2ccc(Br)cc2)Oc2ccccc21 (stereo not given) | 61% | 16% | 26% | – | – | – | – |
| O=C(/C=C/c1ccccc1[N+](=O)[O-])c1ccccc1O | 100% | 100% | 100% | – | – | – | – |
| CCCCCCCCCOc1ccc(/C=C/C(=O)c2ccccc2O)cc1 | 98% | 77% | 86% | – | – | – | – |
| O=C(/C=C/c1ccccn1)c1ccccc1O | 15% | 1% | 4% | 13.8 µM | 12.2 µM | 7.9 µM | 6.7 µM |
| COc1cc(O)c(C(=O)/C=C/c2ccccc2Br)c(OC)c1 | 87% | 53% | 82% | – | – | – | – |
| O=C(/C=C/c1ccccc1Br)c1ccccc1O | 0% | 3% | 100% | – | – | – | – |
| COc1ccc(/C=C/C(=O)c2ccccc2O)cc1OCc1ccccc1 | 100% | 100% | 100% | – | – | – | – |
| O=C(/C=C/c1ccco1)c1ccccc1O | 40% | 48% | 60% | – | – | – | – |
| O=C1CC(c2ccccc2Br)Oc2ccccc21 (stereo not given) | 44% | 54% | 12% | – | – | – | – |
| O=C(/C=C/c1ccc(Br)cc1)c1ccccc1O | 71% | 60% | 43% | – | – | 33.8 µM | – |
| O=C(/C=C/c1ccccc1)c1ccccc1O [2'-HYDROXYCHALCONE] | 14% | 0% | 3% | 85 µM | 79 µM | 24.4 µM | 78 µM |
| COc1ccc(-c2cc(=O)c3ccccc3o2)cc1 [4'-METHOXYFLAVONE] | 100% | 82% | 100% | – | – | – | – |
| O=C(/C=C/c1ccc(Cl)cc1)c1ccccc1 [4-CHLORO CHALCONE] | 9% | 2% | 56% | – | – | – | – |
| COc1ccc(/C=C/C(=O)c2ccccc2)cc1 [4-METHOXY CHALCONE] | 2% | 2% | 30% | 54 µM | 53 µM | 23.2 µM | 90 µM |
| O=C(/C=C/c1ccccc1)c1ccccc1 [CHALCONE] | 5% | 2% | 19% | 70 µM | 42 µM | 30.5 µM | 63 µM |
| O=C1CC(c2ccccc2)Oc2ccccc21 (stereo not given) [FLAVANONE] | 69% | 79% | 54% | – | – | – | – |
| COc1ccc(/C=C/C(=O)c2c(O)cc(OC)cc2OC)cc1 [FLAVOKAWAIN A] | – | 71% | 60% | – | – | – | – |
| O=c1cc(-c2ccccc2)oc2ccccc12 [FLAVONE] | 90% | 87% | 57% | – | – | – | – |
